Sampled rows, rich in hits. Any-hit rate of the full collection: about 2.6%.
DENV2 CPE rescue: DENV2-induced cell death inhibition; actives 1.7% (n = 350,000); CPE inhibition, % at 9.99 µM; AID 651640; DENV2-infected cells, cytopathic effect rescue, plate reader; in the data active = CPE inhibition above about 20%, passing the limit was not always enough; inconclusive = no clear call, values can overlap the other calls; tested in BHK-21 cells;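 note: 0% = median of neutral control wells and 100% = median of positive control wells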
INS-1E GSIS act: primary screen for activators of insulin secretion dependent on glucose, INS-1E cells, GLuc reporter luminescence. actives 0.61% (n = 370,000). activation, % at 16.6 µM. AID 743287. INS-1E GLuc reporter insulin secretion, 2-3 h;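 active = lowest replicate activation of at least 40%, so every replicate reaches that level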;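 note: 0% = median of neutral control wells and 100% = median of IBMX positive control wells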
E-sel inducer: E-selectin induction on HUVECs. activation, % at 7.58 µM. P16581. HUVEC E-selectin immunofluorescence imaging; normalized: neutral wells 0, TNF-alpha wells 100. actives 0.37% (n = 260,000);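 active = mean E-selectin-positive cell signal at least 10% of the positive control, reached in at least 60% of replicates, without over 20% cell loss; inconclusive = no rule given, readout overlaps actives, possibly toxicity-flagged; inactive = the rest, including those meeting only one limit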
Target sequence (P16581 whole entry, looked up): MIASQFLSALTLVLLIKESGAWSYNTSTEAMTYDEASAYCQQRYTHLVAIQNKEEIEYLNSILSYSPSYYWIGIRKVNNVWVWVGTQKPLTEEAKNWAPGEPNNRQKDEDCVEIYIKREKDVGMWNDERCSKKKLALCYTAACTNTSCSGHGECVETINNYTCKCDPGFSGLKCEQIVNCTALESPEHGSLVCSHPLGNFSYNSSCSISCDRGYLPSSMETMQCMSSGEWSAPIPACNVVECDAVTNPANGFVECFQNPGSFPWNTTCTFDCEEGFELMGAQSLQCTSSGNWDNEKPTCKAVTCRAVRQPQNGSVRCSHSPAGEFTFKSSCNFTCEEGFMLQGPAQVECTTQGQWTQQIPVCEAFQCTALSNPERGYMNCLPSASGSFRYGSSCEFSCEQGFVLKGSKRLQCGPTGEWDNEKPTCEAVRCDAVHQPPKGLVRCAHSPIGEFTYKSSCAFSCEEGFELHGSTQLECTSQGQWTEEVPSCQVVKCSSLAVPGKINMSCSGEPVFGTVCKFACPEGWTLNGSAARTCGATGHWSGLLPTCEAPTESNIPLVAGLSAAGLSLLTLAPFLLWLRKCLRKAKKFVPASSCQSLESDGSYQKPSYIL
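Test system – human umbilical vein endothelial cells (HUVEC), E-selectin induction · Input – 3,000 HUVEC seeded per well · Buffer or medium – EGM-2, gelatin · Compound dosing – single-point compound dose · Detection – immunofluorescence imaging · Measure – percent E-selectin-positive cells · Controls – TNF-alpha high, DMSO low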
CFTR F508del cor: correctors of CFTR F508del function in bronchial epithelial cells; CFBE cells, YFP halide quenching; stimulated with forskolin plus potentiator P3; % fluorescence drop versus neutral controls; actives 0.36% (n = 350,000); activity (quench increase), % at 7.58 µM; AID 720511;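 active = mean added fluorescence quench of at least 8% versus neutral control, with both replicates also reaching 8%; inconclusive = only one of the mean or replicate conditions met; inactive = mean below 8% and not both replicates reaching 8%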;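 note: cells transiently co-express mutant CFTR-F508del with the halide-sensitive YFP; corrector assay measuring rescue of mutant channel to the surface after 24 h compound exposure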
ERAP1 HTS inh: ERAP1 (human) enzyme inhibition. Q9NZ08. recombinant ERAP1, Leu-AMC fluorescence, 60 min. inhibition, % at 10.7 µM. actives 0.15% (n = 340,000). AID 652197;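 active = mean replicate inhibition of at least 30%, or all replicates individually reaching that 30% level; inactive = mean below 30% and not every replicate reaching it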;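 note: 0% = neutral control wells and 100% = L-leucinethiol positive control wells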
miR-122 sensor: miR-122 inhibition in Huh7 cells; activation (reporter increase), % at 12.5 µM; Huh7 miR-122 Renilla luciferase sensor, 48 h; neutral wells = 0, positive control = 100; actives 0.3% (n = 340,000); AID 602342;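 active = mean replicate activation score at least 90 and every replicate individually at or above 90; inconclusive = only one of the two criteria met; inactive = neither criterion met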;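 note: higher luciferase means less miR-122 activity so hits act as miR-122 inhibitors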
Active calls of the source: *; ? = inconclusive; · = no result shown; [ ] = dose if it differs, or a comment.

SMILES	DENV2 CPE rescue	INS-1E GSIS act	E-sel inducer	CFTR F508del cor	ERAP1 HTS inh	miR-122 sensor
C[C@H](CO)N1C[C@H](C)[C@@H](CN(C)Cc2ccc(C(=O)O)cc2)Oc2ccc(NC(=O)Nc3ccc(F)cc3)cc2CC1=O	-0.7	-1.3	38.1*	-2.1	2.3	-0.6[16.7 µM]
COc1ccc(-c2ccc([C@@H]3[C@H]4CN(CC5CCOCC5)CCCCN4[C@H]3CO)cc2)cc1	62.8*	2.4	-0.4	-0.6	-1.2	-0.6[16.7 µM]
COc1ccc2c3c([nH]c2c1)[C@H](CO)N(Cc1ccncc1)CC31CCN(C(=O)Cc2ccncc2)CC1	-3.5	19.4	-0.2	2.9	0.3	·
Cc1ccc(S(=O)(=O)NCC(=O)OCc2cc(=O)oc3cc(C)ccc23)cc1	-3.8	-31.3	·	0.0	-3.9	·
N#CC1=C(N)Oc2nc(-c3ccccc3)[nH]c2C1c1cccnc1 (stereo unspecified)	·	47.7*	·	·	·	1.1
COc1ccc(NC(=O)N(C)C[C@H]2OCCCC[C@H](C)Oc3ccc(NC(=O)Nc4ccc(F)cc4)cc3C(=O)N([C@@H](C)CO)C[C@@H]2C)cc1	-0.6	5.8	-0.4	-0.8	-0.9	0.9[16.7 µM]
CCS(=O)(=O)Nc1ccc2c(c1)C(=O)N(C)C[C@H](OC)[C@@H](C)CN(C(C)=O)[C@@H](C)CO2	-4.9	7.6	0.8	-1.7	1.3	-7.8[16.7 µM]
CCCC(=O)N1CC2(CCN(C(=O)C3CCC3)CC2)c2c(n(C)c3cc(OC)ccc23)[C@@H]1CO	22.2*	-6.9	-0.2	-0.5	·	·
COc1cccc(-c2ccc([C@@H]3[C@@H](CO)N4CCCCN(CC5CC5)C[C@H]34)cc2)c1	42.6*	14.3	-0.3	-2.8	1.7	0.6[16.7 µM]
O=C(NC1CCC1)[C@@H]1[C@@H](CO)[C@@H]2Cn3c(ccc(C4=CCCCC4)c3=O)[C@@H]2N1C(=O)C1CCOCC1	55.7*	7.5	0.0	·	-2.7	·
C[C@@H]1CCCCO[C@@H](CN(C)S(=O)(=O)c2ccccc2)[C@@H](C)CN([C@H](C)CO)C(=O)c2cc(NC(=O)CCCCCC(=O)Nc3ccccc3N)ccc2O1	3.1	28.1	·	-1.7	0.4	2.6[16.7 µM]
C[C@@H]1CN([C@@H](C)CO)C(=O)c2c(c3ccccc3n2C)-c2ccccc2CO[C@H]1CN(C)C(=O)Nc1cccc(Cl)c1Cl	40.4*	1.8	0.3	0.8	2.2	·
CCc1ccccc1NC(=S)N(Cc1cccnc1)Cc1ccco1	4.0	·	·	2.0	4.5	·
CCOC(=O)C1CCN(c2c(C(=O)c3ccccc3)cnc3ccc(Cl)cc23)CC1	33.6*	-4.6	·	-1.8	-3.1	7.4
Cc1ccc(S(=O)(=O)Nc2cccc3c2O[C@H](CN(C)Cc2ccc4c(c2)OCO4)[C@@H](C)CN([C@H](C)CO)C3=O)cc1	5.4	-3.8	-0.2	0.0	0.5	27.9[16.7 µM]
C[C@@H]1CN([C@@H](C)CO)C(=O)c2cc(NS(=O)(=O)c3cccs3)ccc2O[C@@H](C)CCCCO[C@@H]1CN(C)C(=O)Nc1ccc(F)cc1	·	-8.7	0.2	0.6	·	·
COc1ccc(-n2nc([N+](=O)[O-])c(=NCc3ccc4c(c3)OCO4)n2O)cc1	32.5*	2.6	·	-1.0	-3.5	-0.5
C[C@@H]1CN([C@@H](C)CO)C(=O)c2cccc(NC(=O)C3CCCCC3)c2O[C@@H]1CN(C)S(=O)(=O)c1ccc(F)cc1	15.1	-16.6	0.8	-1.7	-0.9	-14.9[16.7 µM]
COC(=O)c1cc(C(=O)N2CCN(c3cccc(Cl)c3)CC2)cc([N+](=O)[O-])c1	1.0	-5.9	·	8.7*	-1.7	47.2
Cc1cc(NC(=O)CCC(=O)N(c2ccc(F)cc2)C(C(=O)NC2CCCC2)c2ccccc2)no1 (stereo unspecified)	3.1	12.4	-1.1	-0.9	-1.0	0.6
O=C(CN1CCN(C(=O)C2CCC2)CC1)Nc1ccc(F)cc1	32.1*	-7.6	·	2.3	-9.5	·
C[C@H]1CC(=O)NCC/C=C\C[C@H](c2cccc(Cl)c2)NC1=O	·	8.6	·	·	·	·
COc1cccc(CNC(=O)C[C@@H]2C=C[C@H](NC(=O)C3CCOCC3)[C@H](CO)O2)c1	3.7	-3.3	0.2	1.3	-1.0	·
CCn1c(=O)c2cc(C(=O)NCC(OC)OC)sc2c2ccccc21	-5.4	-9.1	65.6*	-4.5	-1.2	-10.2
CN(Cc1nccs1)C(=O)c1ccc(OC2CCN(Cc3ccccn3)CC2)cc1	41.8*	0.8	-0.9	-1.7	1.8	·
SMILES	DENV2 CPE rescue	INS-1E GSIS act	E-sel inducer	CFTR F508del cor	ERAP1 HTS inh	miR-122 sensor
CC(C)NC(=O)N(C)C[C@H]1OCCCC[C@H](C)Oc2ccc(NC(=O)Cc3ccccc3)cc2C(=O)N([C@@H](C)CO)C[C@H]1C	7.8	7.5	0.1	-0.3	0.7	0.1[16.7 µM]
COCC(=O)Nc1ccc2c(c1)C(=O)N(C)[C@@H]1CC[C@@H](CC(=O)Nc3cn(C)nc3C)O[C@H]1CO2	-8.3	3.7	-0.1	-0.7	·	4.2[16.7 µM]
CCCC[C@@H]1CNC(=O)C(=O)N1CCCCC1CCCCC1	42.4*	-34.7	-0.2	1.4	5.5	·
COc1ccc(OC)c(S(=O)(=O)NC2CC2)c1	1.8	-2.9	1.0	0.1	-0.5	7.2
Cc1cc(C(=O)Nc2cccc3c2O[C@@H](CN(C)CC2CCCCC2)[C@@H](C)CN([C@@H](C)CO)C3=O)n(C)n1	-3.6	23.7	1.3	4.5	0.8	94.4*[16.7 µM]
Cc1noc(C)c1NC(=O)Nc1ccc2c(c1)C(=O)N([C@@H](C)CO)C[C@@H](C)[C@@H](CN(C)Cc1ccccc1)OCCCC[C@@H](C)O2	88.8*	14.5	-0.2	-0.8	4.7	14.0[16.7 µM]
CN(C)CC(=O)N1CCCCN2[C@@H](CO)[C@H](c3ccc(/C=C/c4ccccc4)cc3)[C@@H]2C1	-25.0	11.5	-0.6	-7.6	0.2	-26.1[16.7 µM]
O=[N+]([O-])c1ccc(N2CCCCC2)cc1N1CCOCC1	-9.6	45.3*	-1.7	1.0	-4.8	·
CC(C)NC(=O)N(C)C[C@@H]1Oc2ccc(NC(=O)Cc3ccccc3)cc2C(=O)N([C@@H](C)CO)C[C@H]1C	-3.1	1.0	·	-0.3	2.0	-4.7[16.7 µM]
COc1ccc2c(c1)C(=O)[C@@H](O)[C@H](c1ccc(OC)c(Br)c1)O2	·	·	·	·	·	5.3
C[C@H](CO)N1C[C@H](C)[C@@H](CN(C)C(=O)Nc2cccc3ccccc23)Oc2ccc(NC(=O)Cc3cn(C)c4ccccc34)cc2CC1=O	8.7	-6.2	0.1	-4.3	1.4	-2.2[16.7 µM]
Cc1ccccc1OCCNc1cc(N2CC(C)NC(C)C2)ccc1[N+](=O)[O-] (stereo unspecified)	15.1	41.6*	0.1	6.1	6.2	-4.6
C[C@@H]1CCCCO[C@H](CN(C)S(=O)(=O)c2cccs2)[C@@H](C)CN([C@H](C)CO)C(=O)c2cc(NC(=O)CCCCCC(=O)Nc3ccccc3N)ccc2O1	23.9*	5.7	0.0	-1.4	2.4	·
CO[C@@H]1CN(C)C(=O)c2ccc(NS(C)(=O)=O)cc2OC[C@H](C)N(Cc2cccnc2)C[C@@H]1C	26.2*	5.2	0.0	2.1	1.5	-2.7[16.7 µM]

Screening data (PubChem BioAssay)
